Here are results for seven compounds from ChEMBL document CHEMBL3232738, “Arabinose 5-phosphate isomerase as a target for antibacterial design: studies with substrate analogues and inhibitors” (2014).

The subject of assay [1] is Pseudomonas aeruginosa. The experiment in a line: Binding affinity to Pseudomonas aeruginosa KdsD expressed Escherichia coli at 5 mM after 2 to 3 days by STD-NMR analysis. Put shortly: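 N-His6 Pa-KdsD was expressed in E. coli M15/pREP4 (0.5 mM IPTG, 4 h), Ni-NTA purified (>95%). Ligand at 5 mM with enzyme in PBS pH 7.0, 25 °C, sampled after 0, 2 and 3 days. STD: 50 ms Gaussian pulses, 3 s saturation, on-resonance 7.9 ppm, off-resonance 40 ppm, 2 ms T1ρ filter; free-ligand reference spectra.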

In assay [2] the test system is Escherichia coli. The experiment in a line: Antibacterial activity against Escherichia coli K-12 BW25113 after 18 to 20 hrs by broth microdilution test in presence of glucose-6-phosphate. It is filed as functional. Put shortly:
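For E. coli BW25113, broth microdilution was run with glucose 6-phosphate added. Conditions: Mueller–Hinton broth, triplicate concentrations from 2 mM downward, about 5 × 10⁵ cfu mL⁻¹ inoculum, 18–20 h at 37 °C. MIC was the lowest concentration inhibiting growth.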
Background: In broth dilution the organism is exposed to a series of concentrations in liquid medium.

Assay [3] concerns Escherichia coli. Put plainly: Antibacterial activity against Escherichia coli AS19 after 18 to 20 hrs by broth microdilution test.
Assay [4] concerns Pseudomonas aeruginosa. Put plainly: Antibacterial activity against Pseudomonas aeruginosa PAO1 ATCC 15692 after 18 to 20 hrs by broth microdilution test. The format is functional. Put shortly:
(§1)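 Broth microdilution in Mueller–Hinton broth: compounds in triplicate serial dilutions from 2 mM downward, inoculum about 5 × 10⁵ cfu mL⁻¹, 18–20 h at 37 °C. MIC was taken as the lowest concentration inhibiting growth. The wild-type strain was run without glucose 6-phosphate.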

In assay [5] the test system is Escherichia coli. Put plainly: Antibacterial activity against Escherichia coli K-12 BW25113 after 18 to 20 hrs by broth microdilution test. The format is functional. Put shortly: as §1

≈ marks a conversion by molar mass, not a printed value. Calls of active or inactive are those of the source. The calls are words filed in the database; no cut-off is given here. Bounds are passed on as bounds.

Turning to `O=C(NO)[C@H](O)[C@H](O)COP(=O)(O)O`, in the assay on Pseudomonas aeruginosa [1], the outcome was Active.
On to `CO[C@H]1O[C@H](C(=O)O)[C@@H](O)[C@@H]1O`, for which the minimal inhibitory concentration (MIC) was above 2000 µM with Escherichia coli [2], 250 µM (≈ 44.5 µg/mL) against Escherichia coli [3], above 2000 µM against Pseudomonas aeruginosa [4] and above 2000 µM in the assay on Escherichia coli [5]. Besides, the result in the assay with Pseudomonas aeruginosa [1] was Active.
With `CO[C@H]1O[C@H](COP(=O)(O)O)[C@@H](O)[C@@H]1O`, the MIC with Escherichia coli [2] was above 2000 µM; with Escherichia coli [3] it was 250 µM (≈ 61 µg/mL); in the assay with Pseudomonas aeruginosa [4] it was above 2000 µM; with Escherichia coli [5] it was above 2000 µM.
For `CO[C@@H]1O[C@H](COP(=O)(O)O)[C@@H](O)[C@@H]1O`, the MIC with Escherichia coli [2] is above 2000 µM; against Escherichia coli [3], 250 µM (≈ 61 µg/mL); with Pseudomonas aeruginosa [4], above 2000 µM; against Escherichia coli [5], above 2000 µM.
On to `CC(=O)O[C@H](COP(=O)(O)O)[C@@H](O)C(=O)NO`, for which the result in the assay on Pseudomonas aeruginosa [1] was Active.
On the same count and under the same terms, with `NC(=O)[C@H](O)[C@H](O)COP(=O)(O)O` the entry was “Active”.
As for `CO[C@@H]1O[C@H](C(=O)O)[C@@H](O)[C@@H]1O`, the MIC is above 2000 µM in the assay with Escherichia coli [2], 250 µM (≈ 44.5 µg/mL) against Escherichia coli [3], above 2000 µM against Pseudomonas aeruginosa [4] and above 2000 µM with Escherichia coli [5]. Also, in the assay on Pseudomonas aeruginosa [1], the result was Active.

For orientation: MIC means the least concentration at which growth counts as inhibited.
